Data set [1] is described as follows: Compound was tested in vivo for clearance after iv administration in the rat. The class given is ADME, organism-based. An outline of the steps:
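Rats received each compound as an iv bolus. Serum levels were measured by RIA using an antibody recognizing the C-terminal Leu-Arg-ProNHEt; one analogue was measured with an anti-[D-Lys6]LHRH antibody instead. Whole-body clearance was calculated as dose divided by the area under the concentration–time curve and expressed in mL/min per kg.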

A short description of data set [2]: Compound was tested in vitro for lumenal concentration in the rat jejunal sac to decrease by 50%. The class given is ADME. An outline of the steps:
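Peptides were incubated at 37 °C inside short closed segments of rat jejunum in oxygenated Ringer's buffer, pH 6.8. At set times, segments were removed from the bath and the lumenal contents were assayed for peptide by HPLC. T1/2 is the time, in min, for the lumenal concentration to fall by 50%.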

The nature of data set [3]: Compound was tested in vitro for chymotrypsin degradation. The class given is ADME. An outline of the steps: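 Each peptide was mixed with chymotrypsin in 30 mM sodium phosphate/100 mM NaCl, pH 6.9 (enzyme at 5 µg/mL in the buffer before mixing, prewarmed to 37 °C) and incubated at 37 °C. Aliquots were taken at set intervals from 0.083 min up to 60 min and quenched in 3:7 acetonitrile/water. Degradation was followed chromatographically, and the half-life is given in min.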

Square brackets hold non-standard residues; d marks the D form. Peptide text beside a SMILES is read from it. 1Nal = N[C@@H](Cc1cccc2ccccc12)C(=O)O; NMeF = CN[C@@H](Cc1ccccc1)C(=O)O; pGlu = O=C1CC[C@@H](C(=O)O)N1; NMeS = CN[C@@H](CO)C(=O)O Bounds are passed on as bounds.

The results in this text go back to ChEMBL document CHEMBL1125322, “Stabilization of the N-terminal residues of luteinizing hormone-releasing hormone agonists and the effect on pharmacokinetics” (J Med Chem, 1992).

For the compound `CCNC(=O)[C@@H]1CCCN1C(=O)[C@H](CCCN=C(N)N)NC(=O)[C@H](CC(C)C)NC(=O)[C@@H](CC(C)C)NC(=O)[C@H](Cc1ccc(O)cc1)NC(=O)[C@H](CO)NC(=O)[C@H](Cc1c[nH]c2ccccc12)NC(=O)[C@H](Cc1c[nH]cn1)NC(=O)CN(C)C(C)=O`, the clearance in data set [1] worked out at 24 mL/min/kg. The values for the half-life in data set [2] and in data set [3] were 60 min and 1 min, respectively.

For the compound `CCNC(=O)[C@@H]1CCCN1C(=O)[C@H](CCCNC(=N)N)NC(=O)[C@H](CC(C)C)NC(=O)[C@@H](CC(C)C)NC(=O)[C@H](Cc1ccc(O)cc1)NC(=O)[C@H](CO)NC(=O)[C@H](Cc1c[nH]c2ccccc12)NC(=O)[C@H](Cc1c[nH]cn1)NC(=O)[C@@H]1CCC(=O)N1`, the half-life in data set [2] was 4 min.

`CCNC(=O)[C@@H]1CCCN1C(=O)[C@H](CCCN=C(N)N)NC(=O)[C@H](CC(C)C)NC(=O)[C@@H](Cc1c[nH]c2ccccc12)NC(=O)[C@H](Cc1ccc(O)cc1)NC(=O)[C@H](CO)N(C)C(=O)[C@H](Cc1c[nH]c2ccccc12)NC(=O)[C@H](Cc1cnc[nH]1)NC(=O)[C@@H]1CCC(=O)N1` displayed a half-life in data set [2] of 39.1 min.

As to `CCNC(=O)[C@@H]1CCCN1C(=O)[C@H](CCCN=C(N)N)NC(=O)[C@H](CC(C)C)NC(=O)[C@@H](CC(C)C)NC(=O)[C@H](Cc1ccc(O)cc1)NC(=O)[C@H](CO)NC(=O)[C@H](Cc1ccc(Cl)cc1)NC(=O)[C@H](Cc1c[nH]cn1)NC(=O)[C@@H]1CCC(=O)N1`, the clearance in data set [1] was 7.6 mL/min/kg. The compound further registered a half-life in data set [2] of 4.4 min.

As for `CCNC(=O)[C@@H]1CCCN1C(=O)[C@H](CCCN=C(N)N)NC(=O)[C@H](CC(C)C)NC(=O)[C@@H](CC(C)C)NC(=O)[C@H](Cc1ccc(O)cc1)NC(=O)[C@H](CO)NC(=O)[C@H](Cc1ccc(OC)cc1)NC(=O)[C@H](Cc1c[nH]cn1)NC(=O)[C@@H]1CCC(=O)N1`, the clearance in data set [1] was found to be 13.3 mL/min/kg. The compound also returned a half-life in data set [2] of 14.9 min.

In data set [1], `CCNC(=O)[C@@H]1CCCN1C(=O)[C@H](CCCN=C(N)N)NC(=O)[C@H](CC(C)C)NC(=O)[C@@H](Cc1c[nH]c2ccccc12)NC(=O)[C@H](Cc1ccc(O)cc1)NC(=O)[C@H](CO)N(C)C(=O)[C@H](Cc1c[nH]c2ccccc12)NC(=O)[C@H](Cc1c[nH]cn1)NC(=O)CN(C)C(C)=O` showed a clearance of 28.3 mL/min/kg. For the same compound, the values for the half-life in data set [2] and in data set [3] were 55 min and more than 60 min, respectively.

In the case of `CCNC(=O)[C@@H]1CCCN1C(=O)[C@H](CCCN=C(N)N)NC(=O)[C@H](CC(C)C)NC(=O)[C@@H](CC(C)C)NC(=O)[C@H](Cc1ccc(O)cc1)NC(=O)[C@H](CO)NC(=O)[C@H](Cc1c[nH]c2ccccc12)NC(=O)[C@H](Cc1ccccc1)NC(=O)[C@@H]1CCC(=O)N1` ([pGlu]FWSY[dL]LRP-NHEt), the half-life in data set [2] was determined as 2.2 min.

`CCNC(=O)[C@@H]1CCCN1C(=O)[C@H](CCCN=C(N)N)NC(=O)[C@H](CC(C)C)NC(=O)[C@@H](Cc1c[nH]c2ccccc12)NC(=O)[C@H](Cc1ccc(O)cc1)NC(=O)[C@H](CO)NC(=O)[C@H](Cc1c[nH]c2ccccc12)NC(=O)[C@H](Cc1ccccc1)NC(=O)[C@@H]1CCC(=O)N1` ([pGlu]FWSY[dW]LRP-NHEt): the half-life in data set [2] came to 10.8 min.

`CCNC(=O)[C@@H]1CCCN1C(=O)[C@H](CCCN=C(N)N)NC(=O)[C@H](CC(C)C)NC(=O)[C@@H](CC(C)C)NC(=O)[C@H](Cc1ccc(O)cc1)NC(=O)[C@H](CO)N(C)C(=O)[C@H](Cc1c[nH]c2ccccc12)NC(=O)[C@H](Cc1c[nH]cn1)NC(=O)[C@@H]1CCC(=O)N1` ([pGlu]HW[NMeS]Y[dL]LRP-NHEt): the half-life in data set [2] is more than 90 min.

Compound `CCNC(=O)[C@@H]1CCCN1C(=O)[C@H](CCCN=C(N)N)NC(=O)[C@H](CC(C)C)NC(=O)[C@@H](CC(C)C)NC(=O)[C@H](Cc1ccc(O)cc1)NC(=O)[C@H](CO)NC(=O)[C@H](Cc1cccc2ccccc12)NC(=O)[C@H](Cc1c[nH]cn1)NC(=O)[C@@H]1CCC(=O)N1` ([pGlu]H[1Nal]SY[dL]LRP-NHEt) had a half-life in data set [2] of 25 min.

With `CCNC(=O)[C@@H]1CCCN1C(=O)[C@H](CCCN=C(N)N)NC(=O)[C@H](CC(C)C)NC(=O)[C@@H](Cc1c[nH]c2ccccc12)NC(=O)[C@H](Cc1ccc(O)cc1)NC(=O)[C@H](CO)NC(=O)[C@H](Cc1c[nH]c2ccccc12)NC(=O)[C@H](Cc1ccccc1)N(C)C(=O)[C@@H]1CCC(=O)N1` ([pGlu][NMeF]WSY[dW]LRP-NHEt), the clearance in data set [1] amounted to 44.4 mL/min/kg. The compound further yielded a half-life in data set [2] of 44.4 min.

The term clearance denotes a measure of how efficiently the substance is removed, as volume per time. High values mean efficient removal, low ones inefficient removal. By half-life is commonly meant the time needed for the level to fall by half in the phase considered.
